# Rows were chosen to be rich in hits. Some 2.2% of all compounds tested hit in one or more screens of this group.
# Jurkat NFkB inh – inhibitors of induced NF-kB luciferase reporter, primary screen, TCR NF-kB activation inhibitor project, cell-based, luminescence, uHTS | Jurkat, PMA/ionomycin-induced NF-kB luciferase reporter | inhibition, % at 4 µM | 330,000 compounds, 0.53% hits | AID 435003, 2010; in the data active = inhibition above about 50%
# miR122 inh – miR-122 Renilla sensor signal increase in Huh7, primary screen, miR-122 inhibitor project, cell-based, single point, plate reader. 340,000 compounds, 0.3% hits. activation (reporter increase), % at 12.5 µM. Huh7 miR-122 Renilla luciferase sensor, 48 h; neutral wells = 0, positive control = 100;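 active = mean replicate activation score at least 90 and every replicate individually at or above 90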;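 note: higher luciferase means less miR-122 activity so hits act as miR-122 inhibitors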
# NR2E3 ag-1 – inhibitors of NR2E3-RetCOR corepressor binding, primary screen, NR2E3 agonist project, biochemical, TR-FRET, GST-NR2E3, biotin-RetCOR. inhibition of corepressor binding, % at 4.78 µM. 320,000 compounds, 0.12% hits. Photoreceptor-specific nuclear receptor (Homo sapiens), Q9Y5X4. 1536-well;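 active = percent inhibition above the cutoff of mean plus 3 SD of all tested compounds, set per screening campaign, cut at about 20% in these data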
# Target sequence (Q9Y5X4 whole entry, looked up): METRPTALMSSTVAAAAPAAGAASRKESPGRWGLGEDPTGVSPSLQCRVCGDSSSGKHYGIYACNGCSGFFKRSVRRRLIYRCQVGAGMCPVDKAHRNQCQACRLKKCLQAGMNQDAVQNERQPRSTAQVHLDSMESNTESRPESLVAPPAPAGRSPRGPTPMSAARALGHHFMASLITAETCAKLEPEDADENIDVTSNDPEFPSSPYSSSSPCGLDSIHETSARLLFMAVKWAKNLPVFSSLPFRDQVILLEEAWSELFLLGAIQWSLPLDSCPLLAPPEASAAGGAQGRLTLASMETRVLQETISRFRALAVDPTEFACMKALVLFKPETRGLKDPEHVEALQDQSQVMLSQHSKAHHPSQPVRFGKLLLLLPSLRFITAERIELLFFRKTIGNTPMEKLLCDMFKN
#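 system = GST-tagged NR2E3 plus biotinylated RetCOR corepressor | input = 1.35 nM GST-NR2E3 | also added = 7 nM biotin-RetCOR | schedule = 5 h incubation at 4 °C | measured by = TR-FRET with europium anti-GST and streptavidin-D2, 340 nm excitation | read-out = percent loss of FRET ratio relative to control wells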
# NR2E3 ag-2 – NR2E3 agonists in two-hybrid cells, primary screen, cell-based, luminescence, CHO-S, Gal4-NCOR/VP16-NR2E3; luciferase; AID 602229, 2012; inhibition of corepressor binding, % at 3.98 µM; 360,000 compounds, 0.35% hits; Photoreceptor-specific nuclear receptor (Homo sapiens), Q9Y5X4;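 active = inhibition above the mean of all tested compounds plus 3 SD, cut at about 70% in these data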;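 note: higher means lower luciferase signal from less NR2E3 corepressor binding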
# FGF22 binding – binders of human FGF22 protein, primary screen, FGF22 synaptogenesis inhibitor project, biophysical, thermal shift, single point. Fibroblast growth factor 22 (Homo sapiens), Q9HCT0. recombinant FGF22 thermal shift, SYPRO orange fluorescence; percent of sucrose octasulfate shift, DMSO zero. activity (Tm shift, normalised), % at 9.99 µM. 340,000 compounds, 1.5% hits. AID 651658, 2012;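 active = mean Tm shift, scaled 0 neutral to 100 positive control, at about 1.3% or above, every replicate too, limit read from the data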
# Target sequence (Q9HCT0 whole entry, looked up): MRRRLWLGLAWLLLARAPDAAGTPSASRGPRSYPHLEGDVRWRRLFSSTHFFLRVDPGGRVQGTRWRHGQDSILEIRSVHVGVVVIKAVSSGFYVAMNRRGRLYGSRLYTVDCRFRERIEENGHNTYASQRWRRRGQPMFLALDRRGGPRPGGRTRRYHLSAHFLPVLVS
# 697 NFkB inh – inhibitors of PMA/ionomycin-induced NF-kB reporter, 697 cells, primary screen, B-cell NF-kB inhibitor project, cell-based, luminescence, uHTS | inhibition, % at 4 µM | 697 B-cell NF-kB luciferase reporter, 16 h | 330,000 compounds, 0.33% hits | AID 435022, 2010; in the data active = inhibition above about 35%
# Jurkat NFkB conf – PMA/ionomycin-induced NF-kB reporter inhibitors, Jurkat retest, confirmation, T-cell NF-kB inhibitor project, cell-based, luminescence, single concentration; 2,700 compounds, 27% hits; inhibition, % at 4 µM; Jurkat NF-kB luciferase, 16 h; shares compounds with Jurkat NFkB inh; AID 435020, 2010;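 active = inhibition reaching about 45% at 4 µM in either replicate, limit read from the data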
# Numbers stand for hits; – = inactive; · = no result shown.
SMILES,Jurkat NFkB inh,miR122 inh,NR2E3 ag-1,NR2E3 ag-2,FGF22 binding,697 NFkB inh,Jurkat NFkB conf
CCN(CC)CCCCNc1ncc2cc(-c3cc(OC)cc(OC)c3)c(NC(=O)NC(C)(C)C)nc2n1,75.0,–,–,–,–,–,–
CO[C@@H]1CN(C)C(=O)c2cc(NC(=O)c3cccc(F)c3)ccc2OC[C@@H](C)NC[C@@H]1C,·,–,·,·,–,·,·
COc1ccc([C@@H](OC(=O)Nc2ccc(SC)cc2)[C@@H](CCO)OC)cc1O,·,·,·,·,–,·,·
C[C@@H]1CCCCO[C@H](CN(C)Cc2ccc(C(=O)O)cc2)[C@H](C)CN([C@@H](C)CO)C(=O)c2cc(NS(=O)(=O)c3ccc(Cl)cc3)ccc2O1,·,–,·,·,–,·,·
COC(=O)[C@@H]1[C@@H](CO)[C@@H]2Cn3c(ccc(-c4ccc(F)cc4)c3=O)[C@@H]2N1C(=O)C1CC1,·,–,·,·,–,·,·
Cc1ccc(-n2nnc(-c3cccnc3Cl)n2)cc1,–,–,–,–,–,–,–
CCc1ccc(CCC(=O)Nc2sc3c(c2C#N)CCCC3)o1,56,·,–,–,·,–,–
O=C(Cc1cccs1)N=Nc1c(O)[nH]c2ccc(Br)cc12,–,–,–,–,–,–,·
COc1ccc(C(=O)N[C@H](C(=O)Nc2ccc(S(=O)(=O)N3CCOCC3)cc2)C(C)C)cc1,–,·,–,–,–,–,·
N/C(=N\OC(=O)/C=C/c1ccccc1Cl)c1cccnc1,–,–,–,–,–,–,·
C[C@@H]1CN([C@H](C)CO)C(=O)c2cc(NC(=O)C3CCCCC3)ccc2O[C@@H](C)CCCCO[C@@H]1CN(C)C(=O)CCCN(C)C,·,–,·,·,–,·,·
O=C(/C=C/c1ccc2c(c1)OCO2)Nc1nc(-c2ccc(F)cc2F)cs1,–,·,–,·,·,–,·
O=C(CN1CCN(c2ccc(F)cc2)CC1)N1CCOCC1,–,–,–,–,·,–,·
Cc1ccc(O)c(NC(=O)CSc2ccc(Cl)cc2)c1,69,–,–,–,–,–,–
Cc1ccc(Nc2nc(N)c([N+](=O)[O-])c(N3CCC(C)CC3)n2)cc1C,–,–,–,–,·,–,·
CN1CCN(C(=O)[C@H]2[C@H](CO)[C@H]3Cn4c(ccc(C5=CCCCC5)c4=O)[C@@H]2N3S(C)(=O)=O)CC1,·,·,·,·,–,·,·
CCc1ccc(/C=N/NC(=O)c2cc(C3CC3)nc3ccccc23)s1,58,–,–,–,·,–,–
Cc1nc(NC(=O)c2csc3ccccc23)sc1C,–,–,–,–,·,–,–
CCCC(=O)Nc1nc2ccc(NC(=O)c3ccccc3F)cc2s1,60,–,–,–,–,–,–
COc1ccc2c3c([nH]c2c1)[C@H](CO)NCC31CCN(C(=O)C2CCCCC2)CC1,·,·,·,·,–,·,·
C/C=C/c1ccc2c(c1)O[C@H](CN(C)C(=O)C1CC1)[C@@H](C)CN([C@@H](C)CO)S2(=O)=O,·,–,·,·,·,·,·
CO[C@H]1CN(C)C(=O)c2cc(NC(=O)C3CC3)ccc2OC[C@H](C)N(CCc2ccccc2)C[C@@H]1C,·,–,·,·,·,·,·
COc1ccc(S(=O)(=O)Nc2ccc3c(c2)[C@H]2C[C@@H](CC(=O)N(C)C)O[C@@H](CO)[C@H]2O3)cc1,·,–,·,·,–,·,·
O=C(C[C@H]1CC[C@@H](NC(=O)Cc2ccccn2)[C@H](CO)O1)NCCc1ccncc1,·,–,·,·,–,·,·
CO[C@H]1CN(C)C(=O)c2ccc(NC(=O)C3CC3)cc2OC[C@@H](C)N(C(=O)NC(C)C)C[C@H]1C,·,·,·,·,–,·,·
SMILES,Jurkat NFkB inh,miR122 inh,NR2E3 ag-1,NR2E3 ag-2,FGF22 binding,697 NFkB inh,Jurkat NFkB conf
Cn1c(N)c(C(=O)COC(=O)C2CCC(C(C)(C)C)CC2)c(=O)n(C)c1=O (stereo not given),–,–,–,–,·,–,·
COc1ccc(S(=O)(=O)Nc2ccc3c(c2)C(=O)N([C@@H](C)CO)C[C@@H](C)[C@@H](CN(C)S(=O)(=O)c2ccc(Cl)cc2)OCCCC[C@H](C)O3)cc1,·,–,·,·,·,·,·
COc1ccc(/C=N/NC(=O)c2[nH]c3ccc(Br)cc3c2-c2ccccc2)cc1,84,·,–,–,·,–,61
COCCOC(=O)N1C(=O)[C@@]2(c3cc(C#CC4=CCCCC4)ccc31)[C@H](c1ccccc1OCCO)N1[C@H](c3ccccc3)[C@H](c3ccccc3)OC(=O)[C@H]1[C@@H]2C(=O)NC[C@H](O)c1ccccc1,·,·,·,·,–,·,·
CCCC#Cc1ccc2c(c1)O[C@H](CN(C)C(=O)c1cccnc1)[C@H](C)CN([C@@H](C)CO)S2(=O)=O,·,–,·,·,–,·,·
C/C(=N/NC(=O)c1ccc(C(C)(C)C)cc1)c1ccccn1,99.5,–,–,–,·,–,–
C[C@@H]1CN([C@@H](C)CO)C(=O)CCCn2cc(nn2)CO[C@H]1CN(C)Cc1ccccc1C(F)(F)F,·,–,·,·,–,·,·
O=C(C[C@@H]1C[C@@H]2c3cc(NC(=O)Nc4ccccc4)ccc3O[C@@H]2[C@@H](CO)O1)NC1CCCC1,·,–,·,·,–,·,·
O=C(C[C@H]1CC[C@@H](NC(=O)C2CC2)[C@H](CO)O1)NCc1ccncc1,·,·,·,·,–,·,·
CCC(=O)N(C)C[C@H]1Oc2ncc(-c3ccc(C#N)cc3)cc2C(=O)N([C@H](C)CO)C[C@@H]1C,·,–,·,·,–,·,·
C/C(=N\NC(=O)c1ccc(NS(=O)(=O)c2cccs2)cc1)c1ccccn1,–,·,–,·,·,–,·
CCOC(=O)C1CCN(S(=O)(=O)c2ccc(CC)cc2)CC1,–,·,–,–,·,–,·
CCn1cc2nc(SCC(=O)Nc3ccc(OC)cc3OC)n(Cc3ccc(OC)cc3)c(=O)c2n1,51.5,·,–,–,–,–,–
Cc1nc2ccccc2c(=O)n1NC(=O)Cc1ccc(Br)cc1,–,–,–,–,·,–,·
N/C(=N\OC(=O)c1ccccc1Cl)c1ccc(Cl)cc1,–,–,–,–,·,–,–
COc1ccc(S(=O)(=O)N(C)C[C@@H]2Oc3c(NC(=O)Nc4ccc(F)cc4)cccc3C(=O)N([C@H](C)CO)C[C@H]2C)cc1,·,–,·,·,·,·,·
CCOC(=O)c1c(C)[nH]c(C(=O)N/N=C/c2ccc(OC)c(OC)c2)c1C,55.4,–,–,–,–,–,–
Cc1ccn2cc(-c3cccc([N+](=O)[O-])c3)nc2c1,–,–,–,–,–,–,–
Cc1cccc(NC(=S)N/N=C/c2cccc(O)c2)c1C,62,–,–,–,–,–,–
COc1ccc(NC(=O)Cn2nnc(-c3ccccc3NS(=O)(=O)c3ccc(OC)cc3)n2)cc1,72,–,–,–,–,–,64
c1ccc(-c2csc(Nc3ncccn3)n2)cc1,–,·,–,–,·,–,–
COc1ccc2oc(=N)c(C(=O)Nc3ccccc3Cl)cc2c1,–,–,–,–,–,–,–
COc1ccc(C(=O)Nc2nc(-c3cccs3)c(NC(C)=O)s2)cc1,–,–,–,–,·,–,·
C[C@H](CO)N1C[C@H](C)[C@@H](CN(C)CC2CCCCC2)Oc2ccc(NC(=O)Cc3ccccc3)cc2C1=O,·,–,·,·,–,·,·
COc1ccc(S(=O)(=O)NCc2ccccn2)cc1NC(=O)c1ccccc1,–,–,–,–,–,–,·

# Bioassay records from PubChem.
